Measured values taken from ChEMBL document CHEMBL4814052, “Isatin-derived azoles as new potential antimicrobial agents: Design, synthesis and biological evaluation” (2021).
In brackets after ≈: the same amount, converted by molar mass. Activity calls are given as the source filed them. No cut-off for these calls is given here.

Tests used:
[1] = tested on: Klebsiella pneumoniae; assay: Antibacterial activity against Klebsiella pneumonia by broth microdilution method; assay type: functional
[2] = tested on: Escherichia coli; assay: Antibacterial activity against Escherichia coli by broth microdilution method; assay type: functional
[3] = tested on: Acinetobacter baumannii; assay: Antibacterial activity against Acinetobacter baumannii by broth microdilution method; assay type: functional
[4] = tested on: Staphylococcus aureus; assay: Antibacterial activity against methicillin resistant Staphylococcus aureus by broth microdilution method; assay type: functional
[5] = tested on: Pseudomonas aeruginosa; assay: Antibacterial activity against Pseudomonas aeruginosa ATCC 27853 by broth microdilution method; assay type: functional
[6] = tested on: Pseudomonas aeruginosa; assay: Antibacterial activity against Pseudomonas aeruginosa by broth microdilution method; assay type: functional
[7] = tested on: Staphylococcus aureus; assay: Antibacterial activity against Staphylococcus aureus ATCC 25923 by broth microdilution method; assay type: functional
[8] = tested on: Enterococcus faecalis; assay: Antibacterial activity against Enterococcus faecalis by broth microdilution method; assay type: functional
[9] = tested on: Staphylococcus aureus; assay: Antibacterial activity against Staphylococcus aureus ATCC 29213 by broth microdilution method; assay type: functional
[10] = tested on: Escherichia coli; assay: Antibacterial activity against Escherichia coli ATCC 25922 by broth microdilution method; assay type: functional
[11] = tested on: Staphylococcus aureus; assay: Antibacterial activity against Staphylococcus aureus by broth microdilution method; assay type: functional
[12] = tested on: Calf thymus DNA; assay: Binding affinity to calf thymus DNA assessed as reduction in neutral red-DNA complex formation by competitive binding assay; assay type: nucleic-acid assay; details: Bos taurus
[13] = tested on: Candida tropicalis; assay: Fungicidal activity against Candida tropicalis by broth microdilution method; assay type: functional, organism-based
[14] = tested on: Candida parapsilosis; assay: Fungicidal activity against Candida parapsilosis ATCC 22019 assessed as […] by broth microdilution method
[15] = tested on: Escherichia coli; assay: Antibacterial activity against Escherichia coli ATCC 25922 measured after 10 passages by broth microdilution method; assay type: functional, organism-based
[16] = tested on: Calf thymus DNA; assay: Binding affinity to calf thymus DNA assessed as hyperchromic effect by UV-Vis spectroscopy; assay type: nucleic-acid assay; details: Bos taurus
Outline: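 UV-Vis absorbance of the compound–DNA mixture is compared with the summed absorbances of free DNA and free compound. Hyperchromism is read as higher absorbance of the mixture than that sum.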

[17] = tested on: Escherichia coli; assay: Potency index, ratio of MIC of norfloxacin to MIC of compound for antibacterial activity against Escherichia coli ATCC 25922 by broth microdilution method; assay type: functional
[18] = tested on: Candida tropicalis; assay: Antifungal activity against Candida tropicalis; assay type: functional
[19] = tested on: Enterococcus faecalis; assay: Bactericidal activity against Enterococcus faecalis by broth microdilution method; assay type: functional, organism-based
[20] = tested on: Escherichia coli; assay: Antibacterial activity against Escherichia coli ATCC 25922 measured after 6 passages by broth microdilution method; assay type: functional, organism-based

Row | SMILES | MIC [1] [µg/mL] | MIC [2] [µg/mL] | MIC [3] [µg/mL] | MIC [4] [µg/mL] | MIC [5] [µg/mL] | MIC [6] [µg/mL] | MIC [7] [µg/mL] | MIC [8] [µg/mL] | MIC [9] [µg/mL] | MIC [10] [µg/mL] | MIC [11] [µg/mL] | Activity [12] | Activity [13] | Ratio [14] | Activity [15] | Activity [16] | Ratio [17] | MIC [18] [µg/mL] | Activity [19] | Activity [20]
1 | O=C(/C=C1\C(=O)N(CCn2cncn2)c2ccccc21)c1ccc(O)cc1 | 256 (≈ 710 µM) | 128 (≈ 355 µM) | 64 (≈ 178 µM) | 256 (≈ 710 µM) | 256 (≈ 710 µM) | 256 (≈ 710 µM) | 128 (≈ 355 µM) | 128 (≈ 355 µM) | 32 (≈ 88.8 µM) | 256 (≈ 710 µM) | 128 (≈ 355 µM) | – | – | – | – | – | – | – | – | –
2 | O=C(/C=C1\C(=O)N(CCn2cncn2)c2ccccc21)c1ccccc1 | 64 (≈ 186 µM) | 64 (≈ 186 µM) | 128 (≈ 372 µM) | 256 (≈ 743 µM) | 128 (≈ 372 µM) | 32 (≈ 92.9 µM) | 128 (≈ 372 µM) | 128 (≈ 372 µM) | 128 (≈ 372 µM) | 8 (≈ 23.2 µM) | 128 (≈ 372 µM) | – | – | – | – | – | – | – | – | –
3 | O=C(CC1(O)C(=O)N(CCn2cncn2)c2ccccc21)c1ccc(Cl)cc1 (stereo not given) | 256 (≈ 645 µM) | 128 (≈ 323 µM) | 64 (≈ 161 µM) | 128 (≈ 323 µM) | 128 (≈ 323 µM) | 512 (≈ 1290 µM) | 256 (≈ 645 µM) | 256 (≈ 645 µM) | 128 (≈ 323 µM) | 512 (≈ 1290 µM) | 128 (≈ 323 µM) | – | – | – | – | – | – | – | – | –
4 | Cc1nccn1CCN1C(=O)C(=O)c2ccccc21 | 64 (≈ 251 µM) | 256 (≈ 1000 µM) | 32 (≈ 125 µM) | 128 (≈ 501 µM) | 128 (≈ 501 µM) | 128 (≈ 501 µM) | 128 (≈ 501 µM) | 128 (≈ 501 µM) | 256 (≈ 1000 µM) | 128 (≈ 501 µM) | 128 (≈ 501 µM) | – | – | – | – | – | – | – | – | –
5 | O=C1C(=O)N(CCn2nnc3ccccc32)c2ccccc21 | 256 (≈ 876 µM) | 128 (≈ 438 µM) | 128 (≈ 438 µM) | 128 (≈ 438 µM) | 256 (≈ 876 µM) | 256 (≈ 876 µM) | 256 (≈ 876 µM) | 512 (≈ 1750 µM) | 256 (≈ 876 µM) | 128 (≈ 438 µM) | 256 (≈ 876 µM) | – | – | – | – | – | – | – | – | –
6 | O=C1C(=O)N(CCn2cncn2)c2ccccc21 | 128 (≈ 528 µM) | 32 (≈ 132 µM) | 128 (≈ 528 µM) | 256 (≈ 1060 µM) | 64 (≈ 264 µM) | 128 (≈ 528 µM) | 128 (≈ 528 µM) | 128 (≈ 528 µM) | 32 (≈ 132 µM) | 8 (≈ 33 µM) | 128 (≈ 528 µM) | – | – | – | – | – | – | – | – | –
7 | CC(=O)CC1(O)C(=O)N(CCn2cncn2)c2ccccc21 (stereo not given) | 256 (≈ 852 µM) | 256 (≈ 852 µM) | 256 (≈ 852 µM) | 256 (≈ 852 µM) | 256 (≈ 852 µM) | 256 (≈ 852 µM) | 256 (≈ 852 µM) | 256 (≈ 852 µM) | 256 (≈ 852 µM) | 512 (≈ 1700 µM) | 256 (≈ 852 µM) | – | – | – | – | – | – | – | – | –
8 | O=C1C(=O)N(CCn2ccnn2)c2ccccc21 | 256 (≈ 1060 µM) | 256 (≈ 1060 µM) | 32 (≈ 132 µM) | 256 (≈ 1060 µM) | 128 (≈ 528 µM) | 128 (≈ 528 µM) | 256 (≈ 1060 µM) | 128 (≈ 528 µM) | 256 (≈ 1060 µM) | 128 (≈ 528 µM) | 32 (≈ 132 µM) | – | – | – | – | – | – | – | – | –
9 | Cc1ccc(C(=O)CC2(O)C(=O)N(CCn3cncn3)c3ccccc32)cc1 (stereo not given) | 256 (≈ 680 µM) | 128 (≈ 340 µM) | 128 (≈ 340 µM) | 256 (≈ 680 µM) | 256 (≈ 680 µM) | 512 (≈ 1360 µM) | 256 (≈ 680 µM) | 128 (≈ 340 µM) | 128 (≈ 340 µM) | 512 (≈ 1360 µM) | 256 (≈ 680 µM) | – | – | – | – | – | – | – | – | –
10 | CC(=O)/C=C1\C(=O)N(CCn2cncn2)c2ccccc21 | 32 (≈ 113 µM) | 64 (≈ 227 µM) | 64 (≈ 227 µM) | 128 (≈ 453 µM) | 32 (≈ 113 µM) | 32 (≈ 113 µM) | 128 (≈ 453 µM) | 32 (≈ 113 µM) | 64 (≈ 227 µM) | 1 (≈ 3.54 µM) | 64 (≈ 227 µM) | Active | inactive | 4 | Active | Active | 8 | 8 (≈ 28.3 µM) | inactive | –
11 | CCn1cc(C(=O)O)c(=O)c2cc(F)c(N3CCNCC3)cc21 [NORFLOXACIN] | 4 (≈ 12.5 µM) | 16 (≈ 50.1 µM) | 8 (≈ 25.1 µM) | 8 (≈ 25.1 µM) | 2 (≈ 6.26 µM) | 2 (≈ 6.26 µM) | 1 (≈ 3.13 µM) | 4 (≈ 12.5 µM) | 2 (≈ 6.26 µM) | 8 (≈ 25.1 µM) | 1 (≈ 3.13 µM) | – | – | – | – | – | – | – | – | inactive
